Hck Nef HTS – inhibitors of Nef-activated human Hck kinase, primary screen, biochemical, Z-Lyte FRET, 384-well, Hck-YEEI; Tyrosine-protein kinase HCK (Homo sapiens), P08631; Recombinant Hck-YEEI plus Nef, Z-Lyte FRET kinase assay; inhibition, % at 20 µM; 220,000 tested, 0.68% active;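 active = Hck-Nef kinase inhibition above about 50%, limit read from the data; inactive = inhibition below that limit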;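 note: 0% = DMSO with Hck plus Nef and 100% = Hck alone without Nef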
Target sequence (P08631 whole entry, looked up): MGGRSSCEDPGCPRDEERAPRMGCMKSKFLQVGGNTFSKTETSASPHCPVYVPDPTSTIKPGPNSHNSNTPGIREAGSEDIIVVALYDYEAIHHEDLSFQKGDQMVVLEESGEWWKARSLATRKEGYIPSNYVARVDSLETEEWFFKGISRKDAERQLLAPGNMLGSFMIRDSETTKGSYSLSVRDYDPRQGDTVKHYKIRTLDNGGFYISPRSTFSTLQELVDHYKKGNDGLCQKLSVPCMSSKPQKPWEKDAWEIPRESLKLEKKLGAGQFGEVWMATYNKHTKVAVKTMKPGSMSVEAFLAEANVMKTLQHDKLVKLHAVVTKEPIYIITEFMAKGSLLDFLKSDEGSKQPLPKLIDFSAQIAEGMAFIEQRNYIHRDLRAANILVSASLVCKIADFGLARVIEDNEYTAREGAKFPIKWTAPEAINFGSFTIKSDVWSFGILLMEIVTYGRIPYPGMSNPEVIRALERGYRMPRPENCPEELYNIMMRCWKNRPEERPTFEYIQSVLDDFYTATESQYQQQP
RanGTP-Impb inh – inhibitors of RanGTP-importin-beta interaction, primary screen, biochemical, FRET, CFP-Ran, YFP-importin-beta, homogeneous | 300,000 tested, 1.1% active | Ran GTPase (GTP-bound) - importin-beta complex | inhibition, % (test concentration not listed) | cell-free CFP-Ran/YFP-importin-beta FRET ratio;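 active = more than half of the replicate wells show a fall in the fluorescence ratio signal beyond about 16%, limit read from the data, passing the limit was not always enough; inconclusive = exactly half of the replicate wells pass the set limit; inactive = fewer than half of replicates pass the limit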;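 note: 0% = DMSO wells and 100% = Ran loaded with GDP instead of GTP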
Runt-CBFb FRET – inhibitors of RUNX1 Runt–CBFb binding, primary screen, biochemical, FRET, Cerulean-Runt, Venus-CBFb, uHTS; inhibition, % at 20 µM; Cerulean-Runt/Venus-CBFb FRET ratio 530/480, 1 h; 220,000 tested, 0.46% active;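 active = inhibition over about 50% at 20 µM in the single-dose screen, limit read from the data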;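 note: 0% = DMSO wells and 100% = excess unlabeled CBFb competitor control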
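Buffer or medium: Tris pH 7.5 buffer with BSA. Assay system: Cerulean-labeled Runt domain protein. Amount: each fluorescent fusion protein 100 nM. Read-out basis: loss of energy transfer signal. Incubation: 1 h compound exposure, room temperature. Probe or stimulus: Venus-CBFb binding partner, 100 nM. Detection: FRET, excitation 422 nm, emission at 530 and 480 nm.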
CaV13 ICDI inh – Disruptors of the CACNA1D IQ motif to Ca2+-dependent inactivation inhibitor domain association, primary screening, Förster resonance energy transfer in intact living … | HEK cells, CFP/YFP FRET ICDI-IQ, plate reader, 10 min; percent FRET-ratio fall versus neutral wells | inhibition, % at 12.3 µM | 340,000 tested, 0.098% active | AID 743397;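 active = mean replicate inhibition of at least 30% and at least 1% of replicates passing that level; inconclusive = only one of the two criteria is met; inactive = neither criterion is met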;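 note: 0% = median of the neutral control wells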
Runt-SMMHC FRET – inhibitors of RUNX1 Runt–CBFb-SMMHC binding, primary screen, biochemical, FRET, Cerulean-Runt, Venus-CBFb-SMMHC, uHTS | inhibition, % at 20 µM | 220,000 tested, 0.74% active | Cerulean-Runt/Venus-CBFb-SMMHC FRET ratio 530/480, 1 h | AID 1434, 2008;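 active = mean inhibition across duplicate retests at 20 µM reaching about 50%, limit read from the data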;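 note: 0% = DMSO wells and 100% = wells with excess untagged CBFb-SMMHC; inhibitors lower the FRET ratio by blocking Runt binding to CBFb-SMMHC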
* marks the source's active call; other numbers are inactive results; ? = inconclusive; / = no result shown; + = active, no number. An excerpt weighted towards active compounds, which were near 1.5% of everything screened.

SMILES	Hck Nef HTS	RanGTP-Impb inh	Runt-CBFb FRET	CaV13 ICDI inh	Runt-SMMHC FRET
Nc1cccc2c1C(=O)N(CCOc1ccccc1F)C2=O	/	42*	/	-13	/
CCOC(=O)C1=C(C)NC(C)=C(C(=O)OCC)C1c1cccs1	3	7	-2	-8	-2
COc1ccc(C2CC(c3ccccc3)=NN2c2ccc(S(N)(=O)=O)cc2)cc1 (centres undefined)	108*	4	2	-2	29
COc1cccc(CNC(=O)c2cccc(S(=O)(=O)N3CCN(C)CC3)c2)c1	/	5	/	-12	/
COc1ccccc1CNC(=O)c1sccc1-c1ccccc1	/	0	/	-4	/
COC(=O)c1cccc(N/C=C(\[N+](=O)[O-])S(=O)(=O)c2ccccc2)c1	/	8	/	-5	/
Cc1oc(-c2ccc3ccccc3c2)nc1CN(C)C(C)c1ccncn1 (centres undefined)	23	7	/	-4	/
CCCCCCc1cc2cc(S(=O)(=O)c3ccc(F)cc3)c(=O)oc2cc1O	120*	167*	19	53*	63*
CNC(=O)C(=O)NCC1OCCN1S(=O)(=O)c1ccc(OC)c(OC)c1 (centres undefined)	/	-1	/	-10	/
O=C(CSc1nnc(CNC(=O)c2cccc(C(F)(F)F)c2)o1)NC1CCCCC1	/	-1	/	-6	/
C/C(CC(=O)Nc1ccc(F)cc1)=N\NC(=O)c1ccccn1	32	179*	1	-12	1
O=C(COC(=O)C1=NN(c2ccccc2)C(=O)CC1)NCc1ccccc1Cl	/	/	/	-3	/
O=C(Nc1ccc2nc(-c3ccccn3)c(-c3ccccn3)nc2c1)N1CCOCC1	9	20*	25	-6	34
CCOc1ccc(-c2csc(NC(=O)CSCC(=O)O)n2)c2ccccc12	16	0	27	-6	97*
COC(=O)C(C)N1C(=O)S/C(=C\c2ccc(-c3ccc(C(=O)O)cc3C)o2)C1=O (centres undefined)	/	17*	/	-5	/
O=C(CCN1C(=O)c2ccccc2C1=O)N1CCN(Cc2ccccc2)CC1	1	10	1	-7	0
Cc1cc2c(c(=O)n1C)C(Cc1ccccc1)C(C#N)=C(N)O2 (centres undefined)	2	63*	123*	-3	146*
CN1CCc2nc(NC(=O)c3cccc(OC(F)F)c3)sc2C1	8	19*	23	-7	69*
Cc1ccc(S(=O)(=O)NC(=O)c2cc(C)n(CCCN3CCOCC3)c2C)cc1	1	60*	10	/	24
CCCCN1C=C(C(=O)OC)C(c2ccccc2Cl)C(C(=O)OC)=C1	32	96*	30	+	92*
Cc1cc(-c2csc(NCc3ccccc3)n2)c(C)n1C	65*	/	2	/	-21
O=C(NC(=S)Nc1cccc2ncccc12)c1ccco1	2	5	6	1	0
Cc1ccc2nc3c(cc(C(=O)NC4CCCCC4)c(=N)n3C3CCCCC3)c(=O)n2c1	/	182*	/	16	/
N#CC(C(=O)OC1CCCCC1)c1nc2ccccc2nc1N1CCCCC1 (centres undefined)	0	17*	-14	-7	-44
O=C(O)COc1ccc2c(c1)O/C(=C\c1cccs1)C2=O	14	14	18	-3	56*
SMILES	Hck Nef HTS	RanGTP-Impb inh	Runt-CBFb FRET	CaV13 ICDI inh	Runt-SMMHC FRET
O=C(COc1ccc(S(=O)(=O)N2CCOCC2)cc1)NCCc1ccccc1	/	-2	/	-7	/
O=C(Nc1nccs1)c1ccccc1N=Cc1ccccc1	5	7	19	0	58*
O=C(NCCc1ccccc1)c1nccc2ccccc12	/	-2	/	-4	/
Cc1ccc2c(c1)N(CCC(=O)NC1CCCCC1)C(=O)CO2	/	0	/	-3	/
CC(=O)Nc1cccc(-c2ccnc3c2CC(C(=O)Nc2cccc(N(C)C)c2)O3)c1 (centres undefined)	/	/	/	-5	/
C=C(C)Cc1c(C)c(C#N)c2nc3ccccc3n2c1N1CCCCC1	1	29*	14	-5	32
COc1cc(C(=O)Nc2sc3c(c2C#N)CCN(C(C)=O)C3)cc(OC)c1OC	20	38*	29	-5	79*
N#Cc1cc(-c2ccccc2)[nH]c1-c1nccc2ccccc12	10	-3	0	-2	1
CC(=O)SCC(Cc1ccccc1)C(=O)NCC(=O)OCc1ccccc1 (centres undefined)	/	2	-1	/	-5
O=c1cc(C(F)(F)F)[nH]c2ccc(C(F)(F)F)cc12	-15	6	0	-13	-1
CCc1ccc[n+](-c2nc3ccccc3nc2C(=C=[N-])C#N)c1	30	31*	-17	-14	5
CC(=O)Nc1ccc(C2=NN(c3ccccc3)C(c3ccccc3)C2)cc1 (centres undefined)	/	-1	/	-19	/
O=C(NCc1ccccc1)c1ccc2c(=O)[nH]c3c(C(=O)NCC4CCCO4)sc(=S)n3c2c1 (centres undefined)	31	?	-11	-9	-23
COCC1CCN(Cc2c(C(=O)N3CCN(C4CCCCC4)CC3)nc3ccccn23)C1 (centres undefined)	/	111*	/	-11	/
Cc1nc2ccccc2c(=O)n1NC(=O)COc1ccccc1	-5	-5	1	-7	-2
CCCN(CC(=O)Nc1cc(C)on1)CC(=O)Nc1ccccc1C	/	/	/	-5	/
O=C(c1cc(S(=O)(=O)N2CCC3(CC2)OCCO3)ccc1F)N1CCCCC1	-2	-2	1	-8	2
COc1ccccc1OCC(=O)OC/C(O)=C(\C#N)c1nc2ccccc2[nH]1	2	3	1	-7	0
Cc1ccc(-n2c(=O)cc(N3CCc4ccccc4C3)[nH]c2=O)cc1	17	40*	2	/	2
Cc1c(O)ccc2c(CN3CCOCC3)cc(=O)oc12	/	53*	/	-17	/
CN(Cc1ccc(Cl)cc1)C(=O)COC(=O)CSc1ccc([N+](=O)[O-])cc1	/	/	/	-3	/
O=C(C[n+]1ccccc1)N/N=C/c1cc(Br)cc(Br)c1O	/	-3	/	/	/
COc1ccc(CCC(=O)NNC(=S)NCc2ccc(F)cc2)cc1	19	23*	-1	-8	-4
Cc1ccc(S(=O)(=O)c2cc3c(=O)n4ccccc4nc3n(Cc3ccco3)c2=N)cc1C	0	76*	14	/	-14
CCCCn1c2nc3ccccc3nc2c2c(=N)oc(C)nc21	/	/	46	-9	79*
CCCCC(O)(CCCC)C(=O)NN(C(=O)OC)c1ccc(C)cc1	4	1	-1	-4	-7
O=C(O)C(=O)/C(=C\c1cccc(Cl)c1)c1ccc2ccccc2n1	28	-9	6	-2	37

Bioassay records as filed in PubChem BioAssay.
